The source made the active and inactive calls.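 The calls were made as follows, unless noted: active = inhibition of the reporter signal at or above 50%; inactive = inhibition below 50%.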

Assay [1] is described as follows: inhibitors of TNFa-induced NFkB p65 translocation, primary screen, imaging, HUVEC, MLSMR starter and 10KST1 sets (AID 438;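 active = inhibition above 20% together with a positive visual image hit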;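 also: compound added about 3h40 before a 20 min TNFalpha stimulation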;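 as to inhibition: signal is the nuclear over cytoplasmic p65 intensity ratio per well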). The conditions noted are these: HUVEC TNFa-induced p65 nuclear translocation; cell count: measured here: nuclei count (cytotoxicity indicator), at 2.08 µM; inhibition: at 2 µM, stronger effect = higher value, 0% TNFa-plus-vehicle, 100% no-TNFa wells.
Assay [2] is described as follows: inhibitors of mutant huntingtin aggregation, primary screen, imaging, exon1htt(103Q)mCFP cells, high-content imaging (AID 483;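 active = visual image review flags a hit and inhibition of aggregation exceeds 20%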;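 also: compound exposure lasted 3 days before fixation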;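 as to nuclei count: percent of the per-plate median nuclei count of sample wells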). The conditions noted are these: exon1htt(103Q)mCFP cell line, aggregate imaging, at 2 µM; inhibition of aggregation: stronger effect = higher value; nuclei count: measured here: cell count, toxicity.
The nature of assay [3]: inhibitors of E-selectin induction by TNFa, primary screen, imaging, HUVEC, immunofluorescence, MLSMR starter and 10KST1 sets (AID 487;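 active = visually confirmed hit in the image check and inhibition above 20%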;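 as to inhibition: signal is fraction of cell area covered by stained E-selectin grains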;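 as to nuclei count: 100% = median nuclei count of all wells on the same plate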). Conditions: HUVEC TNFalpha-induced E-selectin immunofluorescence imaging, at 2 µM; inhibition: stronger effect = higher value; nuclei count: measured here: cell number, toxicity.
Assay [4] addresses Voltage-gated potassium channel subunit beta-2 (Rattus norvegicus) (UniProt P62483). Nature of the assay: KvBeta enzyme negative modulators, primary screen, biochemical, NADPH fluorescence (AID 622;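 active = fluorescence slope higher than the sample average by over 3 SD, cut at about -0.22 in these data, passing the limit was not always enough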;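 also: slope of raw intensity against log time taken from 70 to 1610 s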). Conditions: recombinant KvBeta, 4-cyanobenzaldehyde reduction, at 10 µM, stronger effect = higher value.
For assay [5] the target is unchanged. Nature of the assay: KvBeta positive modulators, primary screen, biochemical, NADPH fluorescence (AID 623;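 active = NADPH fluorescence slope more negative than the mean of all samples by about 3 SD, 99.7% confidence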;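 also: fluorescence intensity change per second fitted from 20 to 320 s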). The conditions noted are these: Recombinant KvBeta, NADPH fluorescence decrease slope, 10 min; at 10 µM; stronger effect = lower value.
Assay [6] deals with Muscarinic acetylcholine receptor M4 (Homo sapiens) (UniProt P08173). Nature of the assay: compounds altering M4/GIRK thallium flux, either direction, primary screen, M4 allosteric agonist project, cell-based, HEK293 M4/GIRK, BTC-AM (AID 625;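 active = fluorescence slope after compound addition differing from the mean of all tested samples at 99.7% confidence, mostly higher but some lower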;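 also: thallium influx through GIRK channels coupled to M4 in HEK293 cells with BTC-AM dye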). Conditions: at 10 µM, actives lie on both sides. In a few lines: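 assay system = HEK293 cells with M4 receptor and GIRK channels | medium = pH 7.3 thallium assay buffer | doses = 10 µM final, single point | timing = cells overnight at 37 °C, BTC-AM loading 1 h, reads 2 min total | signal = BTC-AM fluorescence, 1 Hz kinetic reads | read-out = post-addition slope, 15–24 s, of baseline-normalized fluorescence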

A short description of assay [7]: inhibitors of Sendai virus-induced IRF3 signaling, primary screen, TLR/RLR signaling modifier project, cell-based, Sendai virus stimulus, luciferase, 10K MLSCN set (AID 602276;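 active = inhibition at or above 50% at 10 µM; inactive = inhibition below 50%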;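 also: firefly luciferase from ISG56 promoter only with Renilla not read in this screen; 0% = Sendai virus plus DMSO and 100% = medium plus DMSO without virus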). The conditions noted are these: HEK293 RL24 IRF3 luciferase reporter, at 10 µM, stronger effect = higher value. On the technique in general: A reporter such as luciferase makes a cellular process visible.

Assay [8] is described as follows: inhibitors of poly I:C-induced TLR3 signaling, primary screen, cell-based, poly I:C stimulus, luciferase, 10K MLSCN set (AID 602277). Conditions: HEK293-TLR3 RL24 IRF3 luciferase reporter, at 10 µM, stronger effect = higher value.

Muscarinic acetylcholine receptor M4 (Homo sapiens), sequence (P08173 whole entry, looked up): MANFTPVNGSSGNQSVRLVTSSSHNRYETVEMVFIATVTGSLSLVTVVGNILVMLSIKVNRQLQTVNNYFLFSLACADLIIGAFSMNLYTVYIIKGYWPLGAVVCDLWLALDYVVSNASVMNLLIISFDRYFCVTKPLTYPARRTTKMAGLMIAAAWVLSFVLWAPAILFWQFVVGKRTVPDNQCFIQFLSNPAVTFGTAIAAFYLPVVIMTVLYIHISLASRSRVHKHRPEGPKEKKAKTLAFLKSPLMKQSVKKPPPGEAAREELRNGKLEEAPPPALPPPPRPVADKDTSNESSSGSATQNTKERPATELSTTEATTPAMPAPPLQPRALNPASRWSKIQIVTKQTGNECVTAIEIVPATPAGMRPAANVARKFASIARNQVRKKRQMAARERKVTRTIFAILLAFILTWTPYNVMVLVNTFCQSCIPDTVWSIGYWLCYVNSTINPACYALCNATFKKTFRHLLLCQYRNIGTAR
Voltage-gated potassium channel subunit beta-2 (Rattus norvegicus), sequence (P62483 whole entry, looked up): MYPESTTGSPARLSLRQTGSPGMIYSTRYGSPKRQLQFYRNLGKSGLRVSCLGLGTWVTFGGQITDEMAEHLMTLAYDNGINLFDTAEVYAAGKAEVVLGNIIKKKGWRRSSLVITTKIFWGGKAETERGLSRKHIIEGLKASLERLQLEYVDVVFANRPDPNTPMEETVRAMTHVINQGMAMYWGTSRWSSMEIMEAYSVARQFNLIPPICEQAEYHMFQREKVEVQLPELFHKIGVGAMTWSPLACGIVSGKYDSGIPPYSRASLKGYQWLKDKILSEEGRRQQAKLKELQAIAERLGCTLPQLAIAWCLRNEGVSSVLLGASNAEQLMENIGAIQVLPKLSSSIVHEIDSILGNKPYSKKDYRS

A word on the inhibition: it is the change of the read-out against control, counted positive when it falls. With `N#Cc1nc(-c2cccs2)oc1NCc1ccc(Cl)cc1`, the cell count in assay [1] amounted to 341. In addition, the inhibition in assay [1] is -8.1% (inactive); in assay [3], 47.2% (inactive); in assay [7], 18.3% (inactive); in assay [8], 10.5% (inactive). Besides, the inhibition of aggregation in assay [2] was 19.1% (inactive). Also, the nuclei count came to 98.9% in assay [2] and 106% in assay [3]. Moreover, the fluorescence slope in assay [4] is -0.526 (inactive); in assay [6], 0.00571 (inactive). Further, in assay [5], the NADPH fluorescence slope is -2e-05 (inactive).
In the case of `O=C(NC1CCCCC1)C1CC(O)CN1C(=O)OCc1ccccc1` (stereo not given), the cell count in assay [1] came out at 819. For the same molecule, the inhibition in assay [1] is -4.1% (inactive); in assay [3] it was -56.4% (inactive); in assay [7], 2.76% (inactive); in assay [8], 14.7% (inactive). For the same molecule, the inhibition of aggregation in assay [2] was 26.1% (inactive). In addition, the results for the nuclei count in assay [2] and in assay [3] were 104% and 98%, respectively. Further, the fluorescence slope was -0.564 (inactive) in assay [4] and 0.00452 (inactive) in assay [6]. For the same molecule, in assay [5], the NADPH fluorescence slope was -7.5e-06 (inactive).
For the molecule `CCCCc1cc(=O)oc2cc(C)cc(OC(C)C(=O)O)c12` (stereo not given), the cell count in assay [1] amounted to 452. The inhibition in assay [1] was -2.1% (inactive); in assay [3], -39.6% (inactive); in assay [7], 5.95% (inactive); in assay [8], 21.5% (inactive). In addition, in assay [2], the inhibition of aggregation is -5.4% (inactive). The nuclei count in assay [2] turned out to be 110%; in assay [3] it was 134%. Further, the fluorescence slope is -0.0718 (inactive) in assay [4] and 0.00603 (inactive) in assay [6]. In assay [5], the NADPH fluorescence slope was -1e-05 (inactive).
`COC(=O)c1ccccc1NC(=O)Nc1cc(C)cc(C)n1`: in assay [1], the cell count came out at 205. In addition, the inhibition in assay [1] is 0.9% (inactive); in assay [3], 10.8% (inactive); in assay [7], 6.32% (inactive); in assay [8], 99% (active). Further, the inhibition of aggregation in assay [2] was -2.4% (inactive). In addition, the nuclei count turned out to be 71.9% in assay [2] and 140% in assay [3]. The fluorescence slope in assay [4] is -0.504 (inactive); in assay [6] it was 0.00537 (inactive). In addition, the NADPH fluorescence slope in assay [5] was -2.5e-05 (inactive).
Consider `CCOC(=O)C1CCN(C(=O)c2ccc(OC)cc2OC)CC1`, for which the cell count in assay [1] is 676. The inhibition in assay [1] was -5.3% (inactive); in assay [3], 43.5% (inactive); in assay [7], 20% (inactive); in assay [8] it was 20.5% (inactive). Besides, the inhibition of aggregation in assay [2] is 0.1% (inactive). For the same molecule, the nuclei count in assay [2] amounted to 97.6%; in assay [3], 86.8%. In addition, the fluorescence slope in assay [4] is -0.566 (inactive); in assay [6], 0.00429 (inactive). Also, the NADPH fluorescence slope in assay [5] was 5.6e-06 (inactive).
For the molecule `CCOC(=O)CNC(=O)Cn1cnc2c(nnn2-c2cccc(Cl)c2)c1=O`, the cell count in assay [1] is 629. Besides, the inhibition in assay [1] is -10% (inactive); in assay [3], -41.7% (inactive); in assay [7] it was -3.21% (inactive); in assay [8] it was 5.01% (inactive). The inhibition of aggregation in assay [2] is -8.9% (inactive). Also, the nuclei count in assay [2] stood at 140%; in assay [3], 110%. Also, the fluorescence slope in assay [4] was -0.477 (inactive); in assay [6], 0.00553 (inactive). For the same molecule, in assay [5], the NADPH fluorescence slope is 4.8e-05 (inactive).
On to `Cc1cccc(-n2c(N)c(C(=O)N3CCN(C)CC3)sc2=S)c1`, for which, in assay [1], the cell count came out at 786. In addition, the inhibition in assay [1] is 0.5% (inactive); in assay [3] it was -25.5% (inactive); in assay [7], -4.11% (inactive); in assay [8], 6.8% (inactive). In assay [2], the inhibition of aggregation is -24.6% (inactive). Further, the figures for the nuclei count in assay [2] and in assay [3] were 96.9% and 114%, respectively. Further, the fluorescence slope in assay [4] is -0.56 (inactive); in assay [6] it was 0.00592 (inactive). For the same molecule, the NADPH fluorescence slope in assay [5] was -2.7e-06 (inactive).
As to `COc1cccc(-c2cc(C(=O)Nc3c(C)nn(Cc4ccccc4)c3C)no2)c1`, the cell count in assay [1] was 438. In addition, the inhibition in assay [1] is -12.2% (inactive); in assay [3], 41.8% (inactive); in assay [7] it was 0.514% (inactive); in assay [8], -23.3% (inactive). For the same molecule, the inhibition of aggregation in assay [2] was -6.5% (inactive). For the same molecule, the results for the nuclei count in assay [2] and in assay [3] were 105% and 87%, respectively. For the same molecule, the values for the fluorescence slope in assay [4] and in assay [6] were -0.249 (inactive) and 0.00831 (inactive), respectively. Also, the NADPH fluorescence slope in assay [5] was -2.3e-05 (inactive).
As for `CCOc1ccc2nc(NC(=O)C(NS(=O)(=O)c3cccs3)C(C)C)sc2c1` (stereo not given), the cell count in assay [1] amounted to 390. Besides, the inhibition in assay [1] is 10% (inactive); in assay [3], -146% (inactive); in assay [7], 18.1% (inactive); in assay [8], 20.4% (inactive). For the same molecule, in assay [2], the inhibition of aggregation was 6.2% (inactive). Further, the nuclei count in assay [2] came out at 105%; in assay [3] it was 122%. In addition, the fluorescence slope is -0.423 (inactive) in assay [4] and 0.00543 (inactive) in assay [6]. Moreover, in assay [5], the NADPH fluorescence slope was 2.6e-05 (inactive).
Take `CCOC(=O)N1CCN(S(=O)(=O)c2ccc(Br)s2)CC1`: the cell count in assay [1] was determined as 350. Moreover, the inhibition in assay [1] was -8.6% (inactive); in assay [3], -27.3% (inactive); in assay [7], 21.3% (inactive); in assay [8] it was 11.6% (inactive). In addition, the inhibition of aggregation in assay [2] was -13.3% (inactive). In addition, the nuclei count in assay [2] came out at 84.3%; in assay [3], 98.6%. In addition, the fluorescence slope is -0.553 (inactive) in assay [4] and 0.00427 (inactive) in assay [6]. Further, in assay [5], the NADPH fluorescence slope was -1.3e-06 (inactive).

The record behind these values is PubChem BioAssay.
